Measured values published in ChEMBL document CHEMBL5550111, “Design, synthesis and biological evaluation of aryloxy thiophosphoramidate triesters of anticancer nucleoside analogues” (Bioorg Med Chem, 2024).

Legend:
HepG2 [1] = experiment: Cytotoxicity against human HepG2 cells assessed as inhibition of cell viability incubated for 72 hrs by MTS assay; assay type: functional, cell-based; conditions: HepG2, 72 h
Method in brief: (§1)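 Cells seeded at 0.5 to 100 × 10^3 per well the day before treatment, then exposed for 72 h to 9 serial concentrations (3.16-fold dilutions, top 198 μM), in duplicate. MTS added for a final 4 h at 37 °C and absorbance read. IC50 is the concentration giving 50% loss of viability. MI% is the maximum inhibition over the tested range.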

PC-3 [2] = experiment: Cytotoxicity against human PC-3 cells assessed as inhibition of cell viability incubated for 72 hrs by MTS assay; assay type: functional, cell-based; conditions: PC-3, 72 h; method in brief: as §1
MOLT-4 [3] = experiment: Cytotoxicity against human MOLT-4 cells assessed as inhibition of cell viability incubated for 72 hrs by MTS assay; assay type: functional, cell-based; conditions: MOLT-4, 72 h; method in brief: as §1
K562 [4] = experiment: Cytotoxicity against human K562 cells assessed as inhibition of cell viability incubated for 72 hrs by MTS assay; assay type: functional, cell-based; conditions: K562, 72 h; method in brief: as §1
HT-29 [5] = experiment: Cytotoxicity against human HT-29 cells assessed as maximum inhibition of cell viability upto 198 uM incubated for 72 hrs by MTS assay relative to control; assay type: functional; conditions: up to 198 µM
Method in brief: (§2)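 Cells seeded at 0.5 to 100 × 10^3 per well the day before drug addition, then exposed to compound for 72 h. MTS added afterwards, with a further 4 h at 37 °C, and absorbance read. Tested in duplicate at 9 serial 3.16-fold dilutions, top concentration 198 μM. MI% is the maximum inhibition of viability across the tested range.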

MCF7 [6] = experiment: Cytotoxicity against human MCF7 cells assessed as maximum inhibition of cell viability upto 198 uM incubated for 72 hrs by MTS assay relative to control; assay type: functional; conditions: up to 198 µM; method in brief: as §2
HL-60 [7] = experiment: Cytotoxicity against human HL-60 cells assessed as inhibition of cell viability incubated for 72 hrs by MTS assay; assay type: functional, cell-based; conditions: HL-60, 72 h; method in brief: as §1
MCF7 [8] = experiment: Cytotoxicity against human MCF7 cells assessed as inhibition of cell viability incubated for 72 hrs by MTS assay; assay type: functional, cell-based; conditions: MCF7, 72 h
MDA-MB-231 [9] = experiment: Cytotoxicity against human MDA-MB-231 cells assessed as maximum inhibition of cell viability upto 198 uM incubated for 72 hrs by MTS assay relative to control; assay type: functional; conditions: up to 198 µM; method in brief: as §2
HL-60 [10] = experiment: Cytotoxicity against human HL-60 cells assessed as maximum inhibition of cell viability upto 198 uM incubated for 72 hrs by MTS assay relative to control; assay type: functional; conditions: up to 198 µM; method in brief: as §2
K562 [11] = experiment: Cytotoxicity against human K562 cells assessed as maximum inhibition of cell viability upto 198 uM incubated for 72 hrs by MTS assay relative to control; assay type: functional; conditions: up to 198 µM; method in brief: as §2
[12] = Cytotoxicity against human ACHN-luc2 cells assessed as maximum inhibition of cell viability upto 198 uM incubated for 72 hrs by MTS assay relative to control; assay type: functional; conditions: up to 198 µM; method in brief: as §2
[13] = Cytotoxicity against human T24/83 cells assessed as inhibition of cell viability incubated for 72 hrs by MTS assay; assay type: functional, cell-based; conditions: T24/83, 72 h; method in brief: as §1
5637 [14] = experiment: Cytotoxicity against human 5637 cells assessed as inhibition of cell viability incubated for 72 hrs by MTS assay; assay type: functional, cell-based; conditions: Homo sapiens, 5637, 72 h; method in brief: as §1
MOLT-4 [15] = experiment: Cytotoxicity against human MOLT-4 cells assessed as maximum inhibition of cell viability upto 198 uM incubated for 72 hrs by MTS assay relative to control; assay type: functional; conditions: up to 198 µM; method in brief: as §2
KG-1 [16] = experiment: Cytotoxicity against human KG-1 cells assessed as inhibition of cell viability incubated for 72 hrs by MTS assay; assay type: functional, cell-based; conditions: KG-1, 72 h; method in brief: as §1
HT-29 [17] = experiment: Cytotoxicity against human HT-29 cells assessed as inhibition of cell viability incubated for 72 hrs by MTS assay; assay type: functional, cell-based; conditions: HT-29, 72 h; method in brief: as §1
[18] = Cytotoxicity against human ACHN-luc2 cells assessed as inhibition of cell viability incubated for 72 hrs by MTS assay; assay type: functional, cell-based; conditions: ACHN-luc2, 72 h; method in brief: as §1
HepG2 [19] = experiment: Cytotoxicity against human HepG2 cells assessed as maximum inhibition of cell viability upto 198 uM incubated for 72 hrs by MTS assay relative to control; assay type: functional; conditions: up to 198 µM; method in brief: as §2
RL [20] = experiment: Cytotoxicity against human RL cells assessed as inhibition of cell viability incubated for 72 hrs by MTS assay; assay type: functional, cell-based; method in brief: as §1
5637 [21] = experiment: Cytotoxicity against human 5637 cells assessed as maximum inhibition of cell viability upto 198 uM incubated for 72 hrs by MTS assay relative to control; assay type: functional; conditions: up to 198 µM; method in brief: as §2
KG-1 [22] = experiment: Cytotoxicity against human KG-1 cells assessed as maximum inhibition of cell viability upto 198 uM incubated for 72 hrs by MTS assay relative to control; assay type: functional; conditions: up to 198 µM; method in brief: as §2
[23] = Cytotoxicity against human T24/83 cells assessed as maximum inhibition of cell viability upto 198 uM incubated for 72 hrs by MTS assay relative to control; assay type: functional; conditions: up to 198 µM; method in brief: as §2
MDA-MB-231 [24] = experiment: Cytotoxicity against human MDA-MB-231 cells assessed as inhibition of cell viability incubated for 72 hrs by MTS assay; assay type: functional, cell-based; conditions: MDA-MB-231, 72 h; method in brief: as §1
MIA PaCa-2 [25] = experiment: Cytotoxicity against human MIA PaCa-2 cells assessed as inhibition of cell viability incubated for 72 hrs by MTS assay; assay type: functional, cell-based; conditions: MIA PaCa-2, 72 h; method in brief: as §1
CAKI-2 [26] = experiment: Cytotoxicity against human CAKI-2 cells assessed as maximum inhibition of cell viability upto 198 uM incubated for 72 hrs by MTS assay relative to control; assay type: functional; conditions: up to 198 µM; method in brief: as §2
A498 [27] = experiment: Cytotoxicity against human A498 cells assessed as maximum inhibition of cell viability upto 198 uM incubated for 72 hrs by MTS assay relative to control; assay type: functional; conditions: up to 198 µM; method in brief: as §2
COLO 205 [28] = experiment: Cytotoxicity against human COLO 205 cells assessed as inhibition of cell viability incubated for 72 hrs by MTS assay; assay type: functional, cell-based; conditions: COLO 205, 72 h; method in brief: as §1
CAKI-2 [29] = experiment: Cytotoxicity against human CAKI-2 cells assessed as inhibition of cell viability incubated for 72 hrs by MTS assay; assay type: functional, cell-based; conditions: CAKI-2, 72 h; method in brief: as §1
A498 [30] = experiment: Cytotoxicity against human A498 cells assessed as inhibition of cell viability incubated for 72 hrs by MTS assay; assay type: functional, cell-based; conditions: A498, 72 h; method in brief: as §1
RL [31] = experiment: Cytotoxicity against human RL cells assessed as maximum inhibition of cell viability upto 198 uM incubated for 72 hrs by MTS assay relative to control; assay type: functional; conditions: up to 198 µM; method in brief: as §2
MIA PaCa-2 [32] = experiment: Cytotoxicity against human MIA PaCa-2 cells assessed as maximum inhibition of cell viability upto 198 uM incubated for 72 hrs by MTS assay relative to control; assay type: functional; conditions: up to 198 µM; method in brief: as §2
PC-3 [33] = experiment: Cytotoxicity against human PC-3 cells assessed as maximum inhibition of cell viability upto 198 uM incubated for 72 hrs by MTS assay relative to control; assay type: functional; conditions: up to 198 µM; method in brief: as §2
COLO 205 [34] = experiment: Cytotoxicity against human COLO 205 cells assessed as maximum inhibition of cell viability upto 198 uM incubated for 72 hrs by MTS assay relative to control; assay type: functional; conditions: up to 198 µM; method in brief: as §2

## C[C@H](NP(=S)(OC[C@@H]1C[C@@H](O)[C@H](n2cnc3c(N)ncnc32)O1)Oc1ccccc1)C(=O)OCc1ccccc1 (some centres undefined)
HepG2 [1]
  IC50: 25.3 µM
PC-3 [2]
  IC50: 62.8 µM
MOLT-4 [3]
  IC50: 9.19 µM
K562 [4]
  IC50: 64.5 µM
HT-29 [5]
  Imax: 100%
MCF7 [6]
  Imax: 100%
HL-60 [7]
  IC50: 73.7 µM
MCF7 [8]
  IC50: 40.4 µM
MDA-MB-231 [9]
  Imax: 96%
HL-60 [10]
  Imax: 99%
K562 [11]
  Imax: 96%
[12]
  Imax: 97%
[13]
  IC50: 42.6 µM
5637 [14]
  IC50: 82.6 µM
MOLT-4 [15]
  Imax: 99%
KG-1 [16]
  IC50: 60 µM
HT-29 [17]
  IC50: 57.9 µM
[18]
  IC50: 33.9 µM
HepG2 [19]
  Imax: 100%
RL [20]
  IC50: 95.6 µM
5637 [21]
  Imax: 100%
KG-1 [22]
  Imax: 98%
[23]
  Imax: 100%
MDA-MB-231 [24]
  IC50: 50.6 µM
MIA PaCa-2 [25]
  IC50: 12.6 µM
CAKI-2 [26]
  Imax: 78%
A498 [27]
  Imax: 95%
COLO 205 [28]
  IC50: 41.8 µM
CAKI-2 [29]
  IC50: 76 µM
A498 [30]
  IC50: 44.5 µM
RL [31]
  Imax: 113%
MIA PaCa-2 [32]
  Imax: 100%
PC-3 [33]
  Imax: 97%
COLO 205 [34]
  Imax: 99%
